Source: ChEMBL document CHEMBL1909527, “Asymmetric synthesis and biological evaluation of N-cyclohexyl-4-[1-(2,4-dichlorophenyl)-1-(p-tolyl)methyl]piperazine-1-carboxamide as hCB1 receptor antagonists” (Eur J Med Chem, 2011)
The source made the active and inactive calls. The calls are words filed in the database; no cut-off is given here.

What was measured:
Cannabinoid receptor 1 [1] = target: T1, Cannabinoid receptor 1 (Homo sapiens, UniProt P21554); experiment: Antagonist activity at human CB1 receptor expressed in CHO cells coexpressing Galpha15/16 assessed as inhibition of CP55940-induced Ca2+ release after 10 mins by micro plate reader assay; format: functional, cell-based
How it was run: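 CHO-hCB1 cells co-expressing Gα15/16 loaded with fluo-4 AM in HBSS (with […] sulfinpyrazone, pH 7.4) at 37 °C for 50 min, washed, then given test compound at various concentrations (DMSO final 1%) for 10 min at room temperature before CP55940 addition; intracellular calcium read at ex 485/em 525 nm. Triplicate; IC50 from dose-response curves, mean ± SEM, n = 3.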

[2] = Half life in Sprague-Dawley rat at 10 mg/kg, po by LC/MS/MS analysis; format: ADME, organism-based; parameters: dose 10 mg/kg, route oral; settings: in vivo
How it was run: (§1)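 Sprague-Dawley rats dosed orally at 10 mg/kg; blood drawn at various time points into lithium heparin tubes, centrifuged, plasma stored at −20 °C until analysis. Values are mean ± SEM of at least three experiments.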

Cannabinoid receptor 1 [3] = target: T1, Cannabinoid receptor 1; experiment: Displacement of [3H]-CP-55940 from human CB1 receptor expressed in CHO cells pretreated for 10 mins measured after 3 hrs by scintillation counting; format: cell-based
How it was run: (§2)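 Whole-cell binding in CHO cells stably expressing hCB1 or hCB2, serum-starved in serum-free F12 for 3 h, pretreated with varying compound concentrations 10 min, then [3H]-CP-55940 added; 3 h at 37 °C. Cells washed 5× with warm PBS, lysed in PBS/1% SDS, bound radioactivity counted. Triplicate; Ki from nonlinear-regression IC50 via Cheng-Prusoff; mean ± SEM, n = 3 independent experiments.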

Cannabinoid receptor 2 = Cannabinoid receptor 2 (Homo sapiens, UniProt P34972); experiment: Displacement of [3H]-CP-55940 from human CB2 receptor expressed in CHO cells pretreated for 10 mins measured after 3 hrs by scintillation counting; format: cell-based; how it was run: as §2
[4] = Ratio of drug level in brain to plasma in Sprague-Dawley rat at 10 mg/kg, po measured 9 hrs post dose by LC/MS/MS analysis; format: ADME, organism-based; parameters: dose 10 mg/kg, route oral; settings: read-out: BPR
How it was run: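 Rats given 10 mg/kg orally and sacrificed at 3, 5 and 9 h post-dose; whole brain and blood collected and stored at −20 °C; brain/plasma ratio reported at 9 h. Mean ± SEM, at least three experiments.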

Mus musculus [5] = experiment: Antiobesity activity in diet-induced obese C57BL/6J mouse assessed as reduction of body weight at 10 mg/kg, po qd for 35 days; format: functional, organism-based; parameters: dose 10 mg/kg
How it was run: (§3)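 DIO mice aged 20–24 weeks, kept on high-fat diet throughout, group-housed at 25 °C on a 12 h/12 h light-dark cycle, conditioned to water gavage for 5 days. Dosed orally once daily for 35 days with vehicle (0.1% Tween 80) or compound at 10 mg/kg, 1 h before dark cycle; n = 9–10/group. Food intake and body weight measured weekly; visceral fat mass at study end.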

[6] = AUC (0 to infinity) in Sprague-Dawley rat at 10 mg/kg, po by LC/MS/MS analysis; format: ADME, organism-based; parameters: time infinity, dose 10 mg/kg, route oral; settings: plasma; how it was run: as §1
[7] = Cmax in Sprague-Dawley rat at 10 mg/kg, po by LC/MS/MS analysis; format: ADME, organism-based; parameters: dose 10 mg/kg, route oral; settings: in vivo; how it was run: as §1
[8] = Oral bioavailability in Sprague-Dawley rat at 10 mg/kg by LC/MS/MS analysis; format: ADME, organism-based; settings: in vivo; how it was run: as §1
Mus musculus [9] = experiment: Antiobesity activity in diet-induced obese C57BL/6J mouse assessed as reduction in food intake at 10 mg/kg, po qd for 35 days; format: functional, organism-based; parameters: dose 10 mg/kg; how it was run: as §3
[10] = Tmax in Sprague-Dawley rat at 10 mg/kg, po by LC/MS/MS analysis; format: ADME, organism-based; parameters: dose 10 mg/kg, route oral; settings: in vivo; how it was run: as §1
Mus musculus [11] = experiment: Antiobesity activity in diet-induced obese C57BL/6J mouse assessed as reduction in visceral fat mass at 10 mg/kg, po qd for 35 days; format: functional, organism-based; parameters: dose 10 mg/kg; how it was run: as §3

T1 sequence (P21554 whole entry): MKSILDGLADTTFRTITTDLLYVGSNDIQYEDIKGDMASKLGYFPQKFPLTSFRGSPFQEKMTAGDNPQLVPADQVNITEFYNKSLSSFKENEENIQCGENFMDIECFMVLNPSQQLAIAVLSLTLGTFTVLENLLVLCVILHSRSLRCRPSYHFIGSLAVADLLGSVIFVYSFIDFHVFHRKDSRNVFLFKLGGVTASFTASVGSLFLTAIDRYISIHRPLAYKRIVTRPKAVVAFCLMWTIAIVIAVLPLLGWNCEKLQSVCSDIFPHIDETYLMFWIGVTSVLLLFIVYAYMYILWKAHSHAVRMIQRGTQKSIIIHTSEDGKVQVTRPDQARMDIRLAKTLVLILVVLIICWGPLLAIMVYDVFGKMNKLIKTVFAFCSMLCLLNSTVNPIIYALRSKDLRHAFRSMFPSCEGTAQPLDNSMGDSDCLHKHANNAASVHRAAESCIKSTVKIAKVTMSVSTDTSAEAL
Sequence of Cannabinoid receptor 2 (P34972 whole entry): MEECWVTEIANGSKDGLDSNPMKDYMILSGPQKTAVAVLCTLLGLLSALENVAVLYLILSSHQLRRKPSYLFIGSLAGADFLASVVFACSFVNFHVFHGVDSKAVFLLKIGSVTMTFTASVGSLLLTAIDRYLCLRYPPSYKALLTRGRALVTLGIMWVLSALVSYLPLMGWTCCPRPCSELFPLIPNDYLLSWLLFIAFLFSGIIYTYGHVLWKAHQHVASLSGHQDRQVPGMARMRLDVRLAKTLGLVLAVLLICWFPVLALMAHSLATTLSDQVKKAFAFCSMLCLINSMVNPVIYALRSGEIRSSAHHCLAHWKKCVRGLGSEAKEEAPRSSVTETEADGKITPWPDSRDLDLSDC

Cc1ccc([C@@H](c2ccc(Cl)cc2Cl)N2CCN(C(=O)NC3CCCCC3)CC2)cc1
IC50 (Cannabinoid receptor 1 [1]): 21.5 nM | half-life [2]: 3.4 h | Ki (Cannabinoid receptor 1 [3]): 1.1 nM | Ki (Cannabinoid receptor 2): 242 nM | Kp at 9 h [4]: 1.42 | Activity (Mus musculus [5]): inactive | AUC(0-inf) [6]: 695 ng·h/mL | Cmax [7]: 128 ng/mL | bioavailability [8]: 6% | Activity (Mus musculus [9]): inactive | Tmax [10]: 1.3 h

Cc1ccc([C@H](c2ccc(Cl)cc2Cl)N2CCN(C(=O)NC3CCCCC3)CC2)cc1
IC50 (Cannabinoid receptor 1 [1]): 0.9 nM | half-life [2]: 3.8 h | Ki (Cannabinoid receptor 1 [3]): 0.2 nM | Ki (Cannabinoid receptor 2): 227 nM | Kp at 9 h [4]: 0.88 | Activity (Mus musculus [5]): Active | Activity (Mus musculus [11]): Active | AUC(0-inf) [6]: 655 ng·h/mL | Cmax [7]: 116 ng/mL | bioavailability [8]: 15% | Activity (Mus musculus [9]): inactive | Tmax [10]: 1.2 h

Cc1ccc(C(c2ccc(Cl)cc2Cl)N2CCN(C(=O)NC3CCCCC3)CC2)cc1 (racemic)
half-life [2]: 2.3 h | Kp at 9 h [4]: 0.91 | AUC(0-inf) [6]: 883 ng·h/mL | Cmax [7]: 180 ng/mL | bioavailability [8]: 8% | Tmax [10]: 2.4 h
